Assay [1] relates to Human immunodeficiency virus 1. The experiment in a line: Antiviral activity against Human immunodeficiency virus type 1 (isolate YU2) pseudotyped virus expressed in human U87 cells after 48 hrs by cell-based luciferase reporter gene assay. The assay is classed as functional, U-87MG ATCC. The note with it: Human immunodeficiency virus 1, isolate YU2, U-87 MG. The method, boiled down: (§1)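 Envelope-pseudotyped, single-round luciferase-reporter virus was made in 293T cells co-transfected with pNL4-3-LucR+E- and the matching Env vector. U87-CD4/CCR5 or U87-CD4/CXCR4 cells were seeded at 1.2x10⁴ per well and infected next day with 20 ng p24 per well plus compound (6–9 dilutions, 1:10 or 1:5, triplicate) or DMSO. Luciferase was read at 48 h; % infection is relative to DMSO wells.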

Assay [2] concerns Human immunodeficiency virus 1. Description: Antiviral activity against HIV1 pseudotyped virus expressed in human U87 cells co-expressing AMLV envelope after 48 hrs by cell-based luciferase reporter gene assay. The assay is classed as functional, organism-based. The conditions noted are these: u-87mg atcc. The method, boiled down:
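Single-round infection of U87-CD4/CCR5 or U87-CD4/CXCR4 cells (seeded at 1.2x10⁴/well, infected next day) with 20 ng p24 per well of luciferase-reporter pseudovirus made in 293T cells using pNL4-3-LucR⁺E⁻. Compounds were applied in six to nine serial dilutions (1:10 or 1:5) alongside DMSO, in triplicate. Luciferase was read at 48 h, and percent infection was taken relative to DMSO wells.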

Assay [3] concerns Human immunodeficiency virus 1. Description: Antiviral activity against Human immunodeficiency virus type 1 (JRCSF ISOLATE) pseudotyped virus expressed in human U87 cells after 48 hrs by luciferase reporter gene assay. The assay is classed as functional, cell-based, U-87MG ATCC. The conditions noted are these: Human immunodeficiency virus 1, JRCSF ISOLATE, U-87 MG. The method in brief:
as §1

For assay [4], the system named is Human immunodeficiency virus 1. Description: Antiviral activity against HIV1 isolate Hxbc2 pseudotyped virus expressed in human U87 cells after 48 hrs by luciferase reporter gene assay. The assay is classed as functional, organism-based, U-87MG ATCC. The note with it: Human immunodeficiency virus 1, isolate Hxbc2, U-87 MG. The method in brief: as §1
A short description of assay [5]: Antiviral index, ratio of TC50 for human PBMC to IC50 for HIV1 subtype B isolate 91US004.
Assay [6] concerns Human immunodeficiency virus 1. Description: Antiviral activity against HIV1 subtype D isolate 99UG_A07412M1 infected in human PBMC. The conditions noted are these: Human immunodeficiency virus 1, isolate 99UG_A07412M1. It counts as functional, organism-based.
Assay [7] in a line: Antiviral index, ratio of TC50 for human PBMC to IC50 for HIV1 subtype D isolate 99UG_A07412M1.
Assay [8] has as its system Human immunodeficiency virus 2. Description: Antiviral activity against HIV2 isolate CDC310319 infected in human PBMC. The assay is classed as functional, organism-based. The note with it: Human immunodeficiency virus 2, isolate CDC310319.
Assay [9] in a line: Antiviral index, ratio of TC50 for human PBMC to IC50 for HIV1 subtype C isolate 98US_MSC5016.
Assay [10] relates to Human immunodeficiency virus 1. Description: Antiviral activity against HIV1 subtype A isolate 92UG037 infected in human PBMC. The assay is classed as functional, organism-based. The conditions noted are these: Human immunodeficiency virus 1, isolate 92UG037.
Assay [11] in a line: Antiviral index, ratio of TC50 for human PBMC to IC50 for HIV1 subtype B isolate 94US_33931N.
Assay [12] concerns Human immunodeficiency virus 1. The experiment in a line: Antiviral activity against HIV1 subtype C isolate 98US_MSC5016 infected in human PBMC. The assay is classed as functional, organism-based. The note with it: Human immunodeficiency virus 1, isolate 98US_MSC5016.
A short description of assay [13]: Antiviral index, ratio of TC50 for human PBMC to IC50 for HIV1 subtype A isolate 92UG037.
Assay [14] deals with Human immunodeficiency virus 1. The experiment in a line: Antiviral activity against HIV1 subtype B isolate 91US004 infected in human PBMC. The note with it: Human immunodeficiency virus 1, isolate 91US004. The assay is classed as functional, organism-based.
The subject of assay [15] is Human immunodeficiency virus 1. The experiment in a line: Antiviral activity against HIV1 subtype B isolate 94US_33931N infected in human PBMC. It counts as functional, organism-based. The conditions noted are these: Human immunodeficiency virus 1, isolate 94US_33931N.

Regarding `O=C(CSc1ncnc2sccc12)N1CCN(C(=O)c2cccs2)CC1`, the IC50 in assay [1] is 33700 nM; in [2], “Not Active”.

As for `O=C(c1ccccc1)N1CCN(C(=O)c2ccc3c4c(cccc24)CC3)CC1`, the IC50 in assay [1] is 13100 nM; in [2], “Not Active”.

Regarding `O=C(COc1cccc2ccccc12)N1CCN(C(=O)c2ccccc2)CC1`, the IC50 was 53500 nM in assay [1] and “Not Active” in assay [2].

Take `O=C(Cc1cccc2ccccc12)N1CCN(C(=O)c2ccco2)CC1`: the figures for the IC50 in assay [1] and in [2] were 79400 nM and “Not Active”, respectively.

Regarding `Cc1cc(C)nc(SCC(=O)N2CCN(C(=O)c3ccccc3)CC2)n1`, the IC50 is 153000 nM in [1] and “Not Active” in assay [2].

Turning to `O=C(c1ccccc1)N1CC2CN(C(=O)c3ccc4c5c(cccc35)CC4)CC2C1` (stereo not given), the values for the IC50 entry in assay [2] and in assay [3] were “Not Active” and 100000 nM, respectively.

On to `COc1cnc(Cl)c2[nH]cc(C(=O)C(=O)N3CC4CN(C(=O)c5ccccc5)CC4C3)c12` (stereo not given), for which the results for the IC50 entry in assay [2], in [4] and in assay [3] were “Not Active”, 16800 nM and 980 nM, respectively.

For the compound `COc1ncc(OC)c2c(C(=O)C(=O)N3CC4CN(C(=O)c5ccccc5)CC4C3)c[nH]c12` (stereo not given), the results for the IC50 result in assay [2], in assay [4] and in assay [3] were “Not Active”, 190 nM and 90 nM, respectively.

`COc1cnc(-n2cnc(C)n2)c2[nH]cc(C(=O)C(=O)N3CC4CN(C(=O)c5ccccc5)CC4C3)c12` (stereo not given): the IC50 result in assay [2] was “Not Active”; in [4], 1 nM; in assay [3], 0.8 nM.

Regarding `COc1cnc(-n2cnc(C)n2)c2[nH]cc(C(=O)C(=O)N3CC4CN(C(=O)C5=CCCCC5)CC4C3)c12` (stereo not given), the Ratio in assay [5] was greater than 513; in assay [7], greater than 204; in assay [9] it was greater than 25.6; in assay [11], greater than 166666; in assay [13] it was greater than 3.97. For the same compound, the IC50 in assay [6] is 490 nM; in [8] it was greater than 100000 nM; in assay [2], “Not Active”; in assay [10], 25200 nM; in assay [4], 0.6 nM; in [12], 3900 nM. Also, the IC50 in assay [3] was found to be 2 nM; in [14] it was 195 nM; in assay [15], 0.6 nM.

The values above are taken from ChEMBL document CHEMBL3351851, “Discovery and optimization of novel small-molecule HIV-1 entry inhibitors using field-based virtual screening and bioisosteric replacement” (Bioorg Med Chem Lett, 2014).
